Measured values taken from ChEMBL document CHEMBL1152330, “Cytotoxic triterpenoid alkaloids from Buxus microphylla” (J Nat Prod, 2009).

Columns and labels:
K562 = experiment: Cytotoxicity against human K562 cells after 72 hrs by MTT assay; type: functional, cell-based; details: K562, 72 h
Method in brief: (§1)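 Cells grown in RPMI-1640 with 10% heat-inactivated bovine serum, L-glutamine, penicillin/streptomycin and 10 mM HEPES pH 7.4, at 37 °C, 5% CO2. Seeded, allowed to adhere 24 h, then exposed at 0.01–100 µg/mL (tenfold steps) for 72 h, triplicate wells. MTT 4 h, SDS–isobutanol–HCl solubilization 12–20 h. OD 570 nm versus DMSO controls. IC50 by LOGIT.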

HepG2 = experiment: Cytotoxicity against human HepG2 cells after 72 hrs by MTT assay; type: functional, cell-based; details: HepG2, 72 h; method in brief: as §1

Row | SMILES | IC50 (K562) [µM] | IC50 (HepG2) [µM]
1 | C/C=C1/C(=O)C[C@@]2(C)[C@@H]3CCC4C(C)(C)[C@@H](NC)CC[C@@]45C[C@@]35CC[C@]12C (stereo partly specified) | 1.7 | > 100
2 | C=C1C2CC[C@@H]3[C@]4(CC[C@]5(C)/C(=C\C)C(=O)C[C@@]35C)C[C@]24CC[C@@H]1NC (stereo partly specified) [BIXMICROPHYLLINE B] | 0.37 | 0.78
3 | C=C1C2CC[C@@H]3[C@]4(CC[C@]5(C)[C@@H](C(C)=O)[C@H](O)C[C@@]35C)C[C@]24CC[C@@H]1N(C)C (stereo partly specified) [BUXIPPINE K] | 35.3 | 57.1
4 | C[C@@H]([C@H]1[C@H](OC(=O)c2ccccc2)C[C@@]2(C)[C@@H]3CCC4[C@@]5(CC[C@H](NC(=O)c6ccccc6)[C@@]4(C)CO)C[C@@]35CC[C@]12C)N(C)C (stereo partly specified) [BUXMICROPHYLLINE E] | > 100 | 39.7
5 | CC(C)C(=O)N[C@H]1CC[C@]23C[C@]24CC[C@]2(C)[C@@H]([C@H](C)N(C)C)[C@H](OC(=O)c5ccccc5)C[C@@]2(C)[C@@H]4C=CC3[C@]1(C)CO (stereo partly specified) [BUXMICROPHYLLINE F] | 2.95 | 20.1
6 | COc1ccc(/C=C/C(=O)N[C@H]2CC[C@]34C[C@]35CC[C@]3(C)[C@@H]([C@H](C)N(C)C)[C@H](O)C[C@@]3(C)[C@@H]5CCC4[C@]2(C)CO)cc1O (stereo partly specified) [BUXMICROPHYLLINE G] | 4.44 | 0.89
7 | C=C1C2CC[C@@H]3[C@]4(CC[C@]5(C)[C@@H](C(C)=O)[C@H](O)C[C@@]35C)C[C@]24CC[C@@H]1NC (stereo partly specified) [CYCLOMICROBUXININE] | > 100 | > 100
8 | C/C=C1\C(=O)C[C@@]2(C)[C@@H]3CCC4C(C)(C)[C@@H](NC)CC[C@@]45C[C@@]35CC[C@]12C (stereo partly specified) [Z-buxenone] | 5.61 | 14.9
